The nature of data set [1]: Half life period of compound was determined after peroral administration at 2 mg/kg. Format: ADME, organism-based, Canis lupus familiaris. The arrangement: dose 2 mg/kg, route oral. To be noted: dog, in vivo, po. The essentials:
(§1)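 Dogs dosed iv at 2 mg/kg or orally at 2 mg/kg. Plasma parameters derived were half-life, Cmax, Tmax and oral bioavailability (F).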

A short description of data set [2]: Half life period of compound was determined at a dose of 3 mg/kg by intravenous administration. Type of data set: ADME, organism-based. Also on record: dose 3 mg/kg, route intravenous. The conditions noted are these: rat, in vivo. The essentials: (§2)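 Rats, n = 3 per route, dosed by iv injection at 3 mg/kg or oral gavage at 5 mg/kg. Plasma analysed by LC/MS–MS with LXA₄ as internal standard on a C18 column (10–80% gradient over 2 min). For methyl ester dosing, the plasma acid formed by hydrolysis was the analyte quantified. Outputs: T1/2, clearance, AUCall, Cmax, Tmax, F.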

Another data set has as its system Mus sp. Put plainly: (§3) Inhibition of the edema formation by compound was determined in mice. Type of data set: functional, organism-based. In outline: (§4)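 Mice given ionophore on the ear with topical coapplication of compound at 100, 300 and 600 µg/cm², vehicle and ionophore controls alongside. Euthanized at 24 h. Ear weight taken as edema. Peroxidase (granulocytes) and elastase (neutrophils) activities measured in ear homogenates. N = 8–10 mice per group, mean ± SEM.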

Data set [3] can be described thus: Area under curve after intravenous administration at 3 mg/kg. The conditions noted are these: rat, in vivo. Type of data set: ADME, organism-based. Also on record: dose 3 mg/kg, route intravenous. In outline: as §2
A further data set concerns Rattus norvegicus. As to the kind of experiment: Compound clearance in rats was measured after intravenous administration at 3 mg/kg. Type of data set: ADME, organism-based. Also on record: dose 3 mg/kg, route intravenous. To be noted: in vivo. The essentials:
as §2

Data set [4] is described as follows: F value of compound in rats was determined after peroral administration. Type of data set: ADME, organism-based. To be noted: rat, in vivo, po. The essentials:
as §2

A short description of data set [5]: Bioavailability of compound in dog was determined after peroral administration. Type of data set: ADME, organism-based, Canis lupus familiaris. To be noted: in vivo, po. In outline: as §1
The nature of data set [6]: Tmax was measured in rats after peroral administration at 5 mg/kg. Format: ADME, organism-based. The arrangement: dose 5 mg/kg, route oral. The conditions noted are these: rat, in vivo, po. In outline:
as §2

Data set [7] is described as follows: Half life period of compound was determined after peroral administration. Format: ADME, organism-based. To be noted: rat, in vivo, po. The essentials: as §2
Data set [8] is described as follows: Half life period of compound was determined after intravenous administration at 2 mg/kg. Type of data set: ADME, organism-based, Canis lupus familiaris. The arrangement: dose 2 mg/kg, route intravenous. To be noted: dog, in vivo. In outline:
as §1

The nature of data set [9]: Oral bioavailability in rat. To be noted: in vivo. Type of data set: ADME, organism-based. The essentials:
as §2

The next data set deals with Mus musculus. Described as §3. Type of data set: functional, organism-based. The essentials: as §4
The nature of data set [10]: Bioavailability value of compound in rats was determined after peroral administration. Format: ADME, organism-based. To be noted: rat, in vivo, po. In outline:
as §2

On to `O=C(O)COC[C@H](O)[C@H](O)/C=C/C=C/C#C/C=C/[C@H](O)COc1ccc(F)cc1`, for which the half-life – broadly, the time in which the quantity being followed falls by half – in [1] is 3.2 h; in data set [2] it was 2.3 h; in data set [7], 2.2 h; in [8] it was 2.7 h. The compound also returned an ED50 with Mus sp. of under 300 µg/cm². In addition, the AUC (as a rule, the area under the concentration-time curve, a measure of exposure) in data set [3] is 7000 ng·h/mL. This compound returned a Cl in the data set on Rattus norvegicus of 7 mL/min/kg. Moreover, the values for the bioavailability in data set [4] and in data set [5] were 14% and 40%, respectively. In addition, in data set [6], the time of peak concentration (Tmax) (as a rule, the time from dosing to the highest level) was determined as 1.3 h.

`O=C(O)CCC[C@H](O)[C@H](O)/C=C/C=C/C#C/C=C/[C@@H](O)COc1ccc(F)cc1`: the half-life in [2] was 0.1 h; in data set [7], 1.8 h. Also, the AUC in data set [3] worked out at 900 ng·h/mL. Moreover, the bioavailability (in general, dose-corrected exposure relative to a reference, in per cent) in data set [9] was 28%. In the data set with Rattus norvegicus, this compound had a Cl of 58 mL/min/kg. Also, the Tmax in data set [6] stood at 0.5 h.

For the compound `O=C(O)COC[C@H](O)[C@H](O)/C=C/C=C/C=C/C=C/[C@H](O)COc1ccc(F)cc1`, the half-life was 1.3 h in data set [2] and 1.1 h in data set [7]. In the data set on Mus musculus, this compound came in with an IC50 of under 300 ug cm**-2. Moreover, the AUC in [3] amounted to 1000 ng·h/mL. In data set [9], this compound yielded a bioavailability of 4%. Also, in the data set with Rattus norvegicus, the Cl was found to be 50 mL/min/kg. Also, the Tmax in data set [6] is 0.5 h.

Regarding `COC(=O)CCCC(O)C(O)/C=C/C=C/C=C/C=C/[C@H](O)COc1ccc(F)cc1` (single isomer, unassigned), the values for the half-life in data set [2] and in [7] were 0.3 h and 0.5 h, respectively. Also, in data set [3], the AUC was determined as 1000 ng·h/mL. Further, in data set [9], the bioavailability amounted to 12%. This compound also gave a Cl in the data set on Rattus norvegicus of 51 mL/min/kg. Further, the Tmax in data set [6] turned out to be 0.5 h.

For `O=C(O)CCCC(O)C(O)/C=C/C=C/C=C/C=C/[C@H](O)COc1ccc(F)cc1` (single isomer, unassigned), the half-life in [2] was 0.2 h; in [7], 1.1 h. The same compound yielded a bioavailability in data set [10] of 13%. For the same compound, the AUC in [3] was found to be 1800 ng·h/mL. In the data set on Rattus norvegicus, this compound yielded a Cl of 28 mL/min/kg. Moreover, the Tmax in data set [6] was found to be 1 h.
